Results: ChEMBL document CHEMBL3774372, “Design, physico-chemical properties and biological evaluation of some new N-[(phenoxy)alkyl]- and N-{2-[2-(phenoxy)ethoxy]ethyl}aminoalkanols as anticonvulsant agents” (Bioorg Med Chem, 2016)
Active and inactive are the calls of the source. The calls are words filed in the database; no cut-off is given here.

Key:
[1] = target: Muscarinic acetylcholine receptor M2 (Homo sapiens) (UniProt P08172); assay: Displacement of [3H]AF-DX384 from human recombinant muscarinic M2 receptor expressed in CHO cells at 10^-5 M; type: cell-based
Sequence of Muscarinic acetylcholine receptor M2 (Homo sapiens) (P08172 whole entry): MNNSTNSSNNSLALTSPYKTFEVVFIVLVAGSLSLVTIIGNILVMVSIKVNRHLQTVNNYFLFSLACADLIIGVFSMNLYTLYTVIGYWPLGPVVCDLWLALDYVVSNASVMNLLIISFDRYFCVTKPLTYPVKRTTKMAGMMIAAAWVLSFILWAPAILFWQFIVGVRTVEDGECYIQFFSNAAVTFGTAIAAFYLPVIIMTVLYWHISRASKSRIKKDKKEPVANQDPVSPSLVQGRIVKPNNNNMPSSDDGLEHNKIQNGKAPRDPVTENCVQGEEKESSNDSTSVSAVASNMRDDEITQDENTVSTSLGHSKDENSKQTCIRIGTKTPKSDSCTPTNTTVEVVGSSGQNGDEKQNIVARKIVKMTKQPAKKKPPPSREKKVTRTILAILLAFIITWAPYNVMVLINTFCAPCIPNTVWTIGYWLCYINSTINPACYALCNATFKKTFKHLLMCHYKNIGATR
How it was run: (§1)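 Radioligand binding screen run at a single test concentration of 10^-5 M. Each target used its stated receptor source (human recombinant CHO or HEK-293 cells, endogenous cell lines, or rat tissue membranes) with the listed radioligand.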

[2] = target: Histamine H2 receptor (Homo sapiens) (UniProt P25021); assay: Displacement of [125I]APT from human recombinant histamine H2 receptor expressed in CHO cells at 10^-5 M; type: cell-based; how it was run: as §1
Sequence of Histamine H2 receptor (Homo sapiens) (P25021 whole entry): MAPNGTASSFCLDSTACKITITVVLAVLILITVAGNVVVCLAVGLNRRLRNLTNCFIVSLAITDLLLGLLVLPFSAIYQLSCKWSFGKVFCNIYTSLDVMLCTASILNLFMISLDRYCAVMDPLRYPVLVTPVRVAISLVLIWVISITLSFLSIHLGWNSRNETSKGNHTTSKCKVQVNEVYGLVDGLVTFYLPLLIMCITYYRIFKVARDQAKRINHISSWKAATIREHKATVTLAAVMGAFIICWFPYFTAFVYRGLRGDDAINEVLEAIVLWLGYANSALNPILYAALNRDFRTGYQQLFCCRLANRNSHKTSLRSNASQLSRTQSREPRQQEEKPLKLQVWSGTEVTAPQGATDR

[3] = target: Adenosine receptor A3 (Homo sapiens) (UniProt P0DMS8); assay: Displacement of [125I]ABMECA from human recombinant adenosine A3 receptor expressed in HEK293 cells at 10^-5 M; type: cell-based; how it was run: as §1
Sequence of Adenosine receptor A3 (Homo sapiens) (P0DMS8 whole entry): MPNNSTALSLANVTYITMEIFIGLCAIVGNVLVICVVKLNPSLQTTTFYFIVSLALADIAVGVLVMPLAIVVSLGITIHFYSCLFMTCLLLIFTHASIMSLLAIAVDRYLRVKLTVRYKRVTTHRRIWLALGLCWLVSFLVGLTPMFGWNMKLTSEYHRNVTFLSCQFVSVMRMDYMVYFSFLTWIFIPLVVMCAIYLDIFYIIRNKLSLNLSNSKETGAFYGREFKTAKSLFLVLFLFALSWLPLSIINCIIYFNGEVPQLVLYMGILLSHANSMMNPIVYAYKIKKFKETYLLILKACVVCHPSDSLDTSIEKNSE

[4] = target: Vasopressin V1a receptor (Homo sapiens) (UniProt P37288); assay: Displacement of [3H]AVP from human recombinant arginine vasopressin receptor 1a expressed in CHO cells at 10^-5 M; type: cell-based; how it was run: as §1
Sequence of Vasopressin V1a receptor (Homo sapiens) (P37288 whole entry, looked up): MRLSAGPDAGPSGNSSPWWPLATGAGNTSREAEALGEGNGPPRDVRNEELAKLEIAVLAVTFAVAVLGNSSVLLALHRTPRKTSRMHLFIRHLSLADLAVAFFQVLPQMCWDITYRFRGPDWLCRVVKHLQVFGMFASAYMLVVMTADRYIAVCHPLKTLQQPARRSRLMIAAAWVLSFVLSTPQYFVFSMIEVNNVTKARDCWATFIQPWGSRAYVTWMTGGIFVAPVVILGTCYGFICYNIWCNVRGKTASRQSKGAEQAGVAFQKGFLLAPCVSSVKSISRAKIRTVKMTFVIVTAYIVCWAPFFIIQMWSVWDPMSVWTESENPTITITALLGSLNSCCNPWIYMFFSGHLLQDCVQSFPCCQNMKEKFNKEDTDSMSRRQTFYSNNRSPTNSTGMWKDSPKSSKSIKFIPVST

[5] = target: Endothelin-1 receptor (Homo sapiens) (UniProt P25101); assay: Displacement of [125I]Endothelin-1 from human recombinant Endothelin-1 receptor expressed in CHO cells at 10^-5 M; type: cell-based; how it was run: as §1
[6] = target: Muscarinic acetylcholine receptor M4 (Homo sapiens) (UniProt P08173); assay: Displacement of [3H]4-DAMP from human recombinant muscarinic M4 receptor expressed in CHO cells at 10^-5 M; type: cell-based; how it was run: as §1
Sequence of Muscarinic acetylcholine receptor M4 (Homo sapiens) (P08173 whole entry): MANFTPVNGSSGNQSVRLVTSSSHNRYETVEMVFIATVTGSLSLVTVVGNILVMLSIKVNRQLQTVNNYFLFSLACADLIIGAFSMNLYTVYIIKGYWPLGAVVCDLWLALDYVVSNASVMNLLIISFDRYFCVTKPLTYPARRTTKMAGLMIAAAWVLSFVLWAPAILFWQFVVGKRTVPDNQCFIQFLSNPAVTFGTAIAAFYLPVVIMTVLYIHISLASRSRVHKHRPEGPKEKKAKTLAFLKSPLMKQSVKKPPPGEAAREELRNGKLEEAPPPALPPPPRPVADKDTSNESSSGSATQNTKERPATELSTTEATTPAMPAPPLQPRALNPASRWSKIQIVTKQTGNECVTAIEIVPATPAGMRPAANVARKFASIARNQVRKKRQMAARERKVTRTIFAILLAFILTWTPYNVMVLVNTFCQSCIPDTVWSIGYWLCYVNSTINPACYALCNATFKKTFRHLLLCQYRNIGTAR

[7] = target: Kappa-type opioid receptor (Rattus norvegicus) (UniProt P34975); assay: Displacement of [3H]U 69593 from rat recombinant kappa-type opioid receptor expressed in CHO cells at 10^-5 M; type: cell-based
Sequence of Kappa-type opioid receptor (Rattus norvegicus) (P34975 whole entry): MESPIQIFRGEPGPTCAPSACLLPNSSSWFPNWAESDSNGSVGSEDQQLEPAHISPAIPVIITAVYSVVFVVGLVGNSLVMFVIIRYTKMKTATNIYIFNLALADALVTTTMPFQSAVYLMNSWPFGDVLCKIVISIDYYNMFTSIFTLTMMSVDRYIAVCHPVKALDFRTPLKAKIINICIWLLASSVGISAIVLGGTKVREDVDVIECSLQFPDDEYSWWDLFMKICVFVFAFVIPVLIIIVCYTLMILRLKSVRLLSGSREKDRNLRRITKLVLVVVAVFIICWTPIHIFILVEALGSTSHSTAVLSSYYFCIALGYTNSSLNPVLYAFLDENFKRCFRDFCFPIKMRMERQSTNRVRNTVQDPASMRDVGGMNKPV
How it was run: (§2)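 Radioligand displacement screen with the test agent at a single 10^-5 M concentration; receptor source and radioligand per target as tabulated (recombinant human cell lines or rat cerebral cortex/urinary bladder).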

Mus musculus [8] = assay: Anticonvulsant activity in mouse assessed as protection against maximal electric shock-induced seizures at 3 mg/kg, ip measured after 0.5 hrs; type: functional, organism-based
How it was run: (§3)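 Mice dosed ip with suspension in 0.5% methylcellulose; maximal electroshock applied at the listed time after dosing. Protection = abolition of hindlimb tonic extension component of seizure; reported as animals protected/animals tested.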

U-937 = assay: Displacement of [125I]TNF-alpha from TNF-alpha receptor in human U937 cells at 10^-5 M; type: cell-based; how it was run: as §1
[9] = target: Adrenergic receptor alpha-2 (Rattus norvegicus) (UniProt P22086+P19328+P22909); assay: Displacement of [3H]RX 821002 from rat cerebral cortex Alpha-2 adrenergic receptor at 10^-5 M; type: tissue-based; how it was run: as §1
Rattus norvegicus [10] = organism: Rattus norvegicus; assay: Displacement of [125I][Tyr4]bombesin from rat cerebral cortex Bombesin receptor at 10^-5 M; type: tissue-based; how it was run: as §1
CHO = assay: Displacement of [3H]DADLE from human recombinant delta-type 2 opioid receptor expressed in CHO cells at 10^-5 M; type: cell-based; how it was run: as §1
[11] = target: Muscarinic acetylcholine receptor M3 (Homo sapiens) (UniProt P20309); assay: Displacement of [3H]4-DAMP from human recombinant muscarinic M3 receptor expressed in CHO cells at 10^-5 M; type: cell-based; how it was run: as §1
Mus musculus [12] = assay: Anticonvulsant activity in mouse assessed as protection against maximal electric shock-induced seizures at 30 mg/kg, ip measured after 4 hrs; type: functional, organism-based; how it was run: as §3
[13] = target: 5-hydroxytryptamine receptor 3A (Homo sapiens) (UniProt P46098); assay: Displacement of [3H]BRL43694 from human recombinant 5-HT3 receptor expressed in CHO cells at 10^-5 M; type: cell-based; how it was run: as §1
Sequence of 5-hydroxytryptamine receptor 3A (Homo sapiens) (P46098 whole entry): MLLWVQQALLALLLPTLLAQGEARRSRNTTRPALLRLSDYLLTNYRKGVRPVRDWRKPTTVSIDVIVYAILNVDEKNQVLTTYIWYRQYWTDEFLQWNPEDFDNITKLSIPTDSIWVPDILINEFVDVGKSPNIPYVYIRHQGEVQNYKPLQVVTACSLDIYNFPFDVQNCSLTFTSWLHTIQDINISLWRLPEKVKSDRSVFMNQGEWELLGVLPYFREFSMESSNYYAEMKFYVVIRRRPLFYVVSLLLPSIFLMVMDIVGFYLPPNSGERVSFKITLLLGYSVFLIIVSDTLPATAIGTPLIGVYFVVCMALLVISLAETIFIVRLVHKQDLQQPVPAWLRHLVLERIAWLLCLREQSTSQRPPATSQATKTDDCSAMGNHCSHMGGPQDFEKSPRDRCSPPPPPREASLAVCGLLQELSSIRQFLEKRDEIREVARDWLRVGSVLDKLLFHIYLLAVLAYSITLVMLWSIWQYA

[14] = target: 5-hydroxytryptamine receptor 2C (Homo sapiens) (UniProt P28335); assay: Displacement of [3H][…] from human recombinant 5-HT2C receptor expressed in HEK293 cells at 10^-5 M; type: cell-based; how it was run: as §2
[15] = target: Mu-type opioid receptor (Homo sapiens) (UniProt P35372); assay: Displacement of [3H]DAMGO from human recombinant Mu-type opioid receptor expressed in CHO cells at 10^-5 M; type: cell-based; how it was run: as §1
Sequence of Mu-type opioid receptor (Homo sapiens) (P35372 whole entry): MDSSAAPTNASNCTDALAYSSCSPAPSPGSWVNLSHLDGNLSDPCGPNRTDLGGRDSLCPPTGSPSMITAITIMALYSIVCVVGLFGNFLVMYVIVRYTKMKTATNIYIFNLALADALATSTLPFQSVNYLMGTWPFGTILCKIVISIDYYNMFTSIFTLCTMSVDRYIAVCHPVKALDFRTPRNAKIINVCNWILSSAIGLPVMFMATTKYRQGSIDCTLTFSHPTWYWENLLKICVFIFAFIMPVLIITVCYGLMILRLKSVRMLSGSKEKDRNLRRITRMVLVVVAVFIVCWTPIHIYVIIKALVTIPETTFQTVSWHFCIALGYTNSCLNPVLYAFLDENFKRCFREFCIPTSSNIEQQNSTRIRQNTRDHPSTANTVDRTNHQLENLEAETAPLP

Rattus norvegicus [16] = assay: Anticonvulsant activity in pilocarpine-induced status epilepticus Sprague-Dawley rat model at 30 mg/kg, ip after 0.5 hrs during post stage 3 seizure; type: functional, organism-based
How it was run: (§4)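 Rats given pilocarpine 50 mg/kg ip and observed to first convulsive seizure (Racine stage 3–5, time zero); test drug then given ip in 0.5% methylcellulose. Efficacy = halting further stage 3–5 convulsive seizures; scored protected/tested, time after first stage 3 seizure.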

[17] = target: Adrenergic receptor alpha-1 (Rattus norvegicus) (UniProt P15823+P23944+P43140); assay: Displacement of [3H]prazosin from rat cerebral cortex Alpha-1 adrenergic receptor at 10^-5 M; type: tissue-based; how it was run: as §2
[18] = target: Cannabinoid receptor 1 (Homo sapiens) (UniProt P21554); assay: Displacement of [3H]CP 55940 from human recombinant CB1 receptor expressed in CHO cells at 10^-5 M; type: cell-based; how it was run: as §1
Rattus norvegicus [19] = assay: Anticonvulsant activity in pilocarpine-induced status epilepticus Sprague-Dawley rat model at 30 mg/kg, ip after 2 hrs during post stage 3 seizure; type: functional, organism-based; how it was run: as §4
Rattus norvegicus [20] = organism: Rattus norvegicus; assay: Displacement of [3H]GABA from rat cerebral cortex GABA receptor at 10^-5 M; type: tissue-based; how it was run: as §1
[21] = target: 5-hydroxytryptamine receptor 7 (Homo sapiens) (UniProt P34969); assay: Displacement of [3H]LSD from human recombinant 5-HT7 receptor expressed in CHO cells at 10^-5 M; type: cell-based; how it was run: as §1
[22] = target: 5-hydroxytryptamine receptor 1B (Rattus norvegicus) (UniProt P28564); assay: Displacement of [125I]CYP from rat cerebral cortex 5-HT1B receptor at 10^-5 M in the presence of isoproternol; type: tissue-based; how it was run: as §1
[23] = target: Prostaglandin E2 receptor EP4 subtype (Homo sapiens) (UniProt P35408); assay: Displacement of [3H]PGE2 from human recombinant prostanoid EP4 receptor expressed in HEK293 cells at 10^-5 M; type: cell-based; how it was run: as §1
Sequence of Prostaglandin E2 receptor EP4 subtype (Homo sapiens) (P35408 whole entry): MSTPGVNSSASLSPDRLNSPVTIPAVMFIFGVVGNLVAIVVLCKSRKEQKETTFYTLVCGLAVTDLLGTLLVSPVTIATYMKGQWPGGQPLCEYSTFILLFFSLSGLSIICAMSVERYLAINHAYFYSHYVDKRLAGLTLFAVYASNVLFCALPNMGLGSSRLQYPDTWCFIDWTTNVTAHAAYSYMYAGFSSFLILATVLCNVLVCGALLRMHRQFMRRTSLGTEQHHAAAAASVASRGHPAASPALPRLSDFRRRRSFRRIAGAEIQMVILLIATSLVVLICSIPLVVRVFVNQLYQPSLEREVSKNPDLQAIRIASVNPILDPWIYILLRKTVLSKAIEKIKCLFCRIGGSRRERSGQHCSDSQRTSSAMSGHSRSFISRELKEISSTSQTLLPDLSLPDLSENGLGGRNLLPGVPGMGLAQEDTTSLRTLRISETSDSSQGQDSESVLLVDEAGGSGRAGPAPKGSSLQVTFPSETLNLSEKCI

[24] = target: Glucocorticoid receptor (Homo sapiens) (UniProt P04150); assay: Displacement of [3H]dexamethasone from glucocorticoid receptor in human IM9 cells at 10^-5 M; type: cell-based; settings: IM-9; how it was run: as §2
[25] = target: D(1B) dopamine receptor (Homo sapiens) (UniProt P21918); assay: Displacement of [3H]SCH23390 from human recombinant Dopamine D5 receptor expressed in GH4 cells at 10^-5 M; type: cell-based; how it was run: as §2
[26] = target: Beta-2 adrenergic receptor (Homo sapiens) (UniProt P07550); assay: Displacement of [3H](-)CGP12177 from human recombinant Beta-2 adrenergic receptor expressed in CHO cells at 10^-5 M; type: cell-based; how it was run: as §1
Sequence of Beta-2 adrenergic receptor (Homo sapiens) (P07550 whole entry, looked up): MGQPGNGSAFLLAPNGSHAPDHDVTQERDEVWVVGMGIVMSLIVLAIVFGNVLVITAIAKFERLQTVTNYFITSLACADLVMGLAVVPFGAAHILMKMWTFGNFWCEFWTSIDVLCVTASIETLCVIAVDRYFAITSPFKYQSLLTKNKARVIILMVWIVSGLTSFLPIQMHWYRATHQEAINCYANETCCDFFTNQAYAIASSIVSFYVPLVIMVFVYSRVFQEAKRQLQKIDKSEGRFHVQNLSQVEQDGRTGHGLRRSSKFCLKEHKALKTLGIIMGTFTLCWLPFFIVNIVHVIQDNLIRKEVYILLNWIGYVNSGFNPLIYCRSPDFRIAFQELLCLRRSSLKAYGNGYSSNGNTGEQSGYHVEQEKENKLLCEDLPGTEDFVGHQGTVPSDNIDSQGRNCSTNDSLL

[27] = target: 5-hydroxytryptamine receptor 6 (Homo sapiens) (UniProt P50406); assay: Displacement of [3H]LSD from human recombinant 5-HT6 receptor expressed in CHO cells at 10^-5 M; type: cell-based; how it was run: as §1
Jurkat = assay: Displacement of [3H]DTG from sigma receptor in human jurkat cells at 10^-5 M; type: cell-based; how it was run: as §1
[28] = target: Melanocortin receptor 4 (Homo sapiens) (UniProt P32245); assay: Displacement of [125I]NDP-alpha-MSH from human recombinant MC4 receptor expressed in CHO cells at 10^-5 M; type: cell-based; how it was run: as §1
Sequence of Melanocortin receptor 4 (Homo sapiens) (P32245 whole entry): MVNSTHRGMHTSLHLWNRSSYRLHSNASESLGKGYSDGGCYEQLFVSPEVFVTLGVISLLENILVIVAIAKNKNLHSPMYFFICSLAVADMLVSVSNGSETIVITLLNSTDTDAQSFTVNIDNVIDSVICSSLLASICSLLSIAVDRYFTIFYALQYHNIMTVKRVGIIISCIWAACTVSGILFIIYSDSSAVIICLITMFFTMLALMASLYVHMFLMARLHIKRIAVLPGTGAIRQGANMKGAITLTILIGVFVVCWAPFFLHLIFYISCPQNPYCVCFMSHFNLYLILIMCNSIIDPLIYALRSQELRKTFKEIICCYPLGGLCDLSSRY

[29] = target: B2 bradykinin receptor (Homo sapiens) (UniProt P30411); assay: Displacement of [3H]bradykinin from human recombinant B2 bradykinin receptor at 10^-5 M; how it was run: as §2
Sequence of B2 bradykinin receptor (Homo sapiens) (P30411 whole entry): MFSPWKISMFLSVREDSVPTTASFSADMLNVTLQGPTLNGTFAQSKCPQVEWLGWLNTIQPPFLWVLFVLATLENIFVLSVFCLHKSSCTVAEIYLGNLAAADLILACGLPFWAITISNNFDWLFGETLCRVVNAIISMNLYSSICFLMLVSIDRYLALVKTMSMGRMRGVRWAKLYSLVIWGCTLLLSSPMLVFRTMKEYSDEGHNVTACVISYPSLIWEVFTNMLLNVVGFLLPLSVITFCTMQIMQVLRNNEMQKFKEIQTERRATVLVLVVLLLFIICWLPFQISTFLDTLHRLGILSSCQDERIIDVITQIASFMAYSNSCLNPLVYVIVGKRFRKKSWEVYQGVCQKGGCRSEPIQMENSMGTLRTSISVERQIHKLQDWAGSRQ

Rattus norvegicus [30] = organism: Rattus norvegicus; assay: Displacement of [3H]D888 from rat cerebral cortex L-type calcium channel verapamil binding site at 10^-5 M; type: tissue-based; how it was run: as §1

For `Cc1cccc(C)c1OCCOCCN[C@H](C)CO`, the inhibition [1] was 20.8%, the inhibition [2] was 0.6% and the inhibition [3] was -1.8%. The inhibition [4] was -3.2%, the inhibition [5] was -3.4% and the inhibition [6] was 11.2%. For the same molecule, the inhibition [7] was 29.3%, the Activity (Mus musculus [8]) was “inactive” and the inhibition (U-937) was 5.1%. The inhibition [9] was 42.8%, the inhibition (Rattus norvegicus [10]) was -1.4% and the inhibition (CHO) was -1.7%. The inhibition [11] was 8.5%, the Activity (Mus musculus [12]) was “inactive” and the inhibition [13] was 29.4%. For the same molecule, the inhibition [14] was 34.7%, the inhibition [15] was 23.6% and the Activity (Rattus norvegicus [16]) was “inactive”. The inhibition [17] was 32.3%, the inhibition [18] was 12.6% and the Activity (Rattus norvegicus [19]) was “inactive”. The inhibition (Rattus norvegicus [20]) was 0.8%, the inhibition [21] was 24.5% and the inhibition [22] was -1.8%. For the same molecule, the inhibition [23] was 14.9%, the inhibition [24] was 31.3% and the inhibition [25] was 10.1%. For the same molecule, the inhibition [26] was 2%, the inhibition [27] was 6.7% and the inhibition (Jurkat) was 92.9%. For the same molecule, the inhibition [28] was 5.3%, the inhibition [29] was -3.9% and the inhibition (Rattus norvegicus [30]) was 43.6%.

`Cc1cccc(C)c1OCCOCCN[C@@H](C)CO` gave an inhibition [1] of 37.2%, an inhibition [2] of 17.1% and an inhibition [3] of 3%. It also gave an inhibition [4] of -0.8%, an inhibition [5] of -4.4% and an inhibition [6] of 15.7%. The inhibition [7] was 54%, the Activity (Mus musculus [8]) was “inactive” and the inhibition (U-937) was 4.6%. For the same molecule, the inhibition [9] was 35.5%, the inhibition (Rattus norvegicus [10]) was -5.4% and the inhibition (CHO) was -2.2%. For the same molecule, the inhibition [11] was 4.4%, the Activity (Mus musculus [12]) was “inactive” and the inhibition [13] was 12.3%. The inhibition [14] was 47.4%, the inhibition [15] was 40.2% and the Activity (Rattus norvegicus [16]) was “inactive”. The inhibition [17] was 28.3%, the inhibition [18] was 11.1% and the Activity (Rattus norvegicus [19]) was “inactive”. For the same molecule, the inhibition (Rattus norvegicus [20]) was 17.7%, the inhibition [21] was 24.6% and the inhibition [22] was 16.5%. It also gave an inhibition [23] of 3%, an inhibition [24] of 8.3% and an inhibition [25] of 5.2%. It also gave an inhibition [26] of 5.7%, an inhibition [27] of 15.4% and an inhibition (Jurkat) of 95.6%. For the same molecule, the inhibition [28] was 9%, the inhibition [29] was 1.6% and the inhibition (Rattus norvegicus [30]) was 65.9%.
